# TPT1 inh = Candida albicans TPT1 enzyme inhibitors, primary screen, biochemical, fluorescence polarization; inhibition, % at 5 µM; recombinant caTPT1, FP RNA substrate dephosphorylation; hit rate 0.81% among 300,000;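 active = inhibition above the mean of all tested compounds plus 3 SD, set per screening campaign, cut at about 24% in these data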;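 also: plate controls were DMSO alone for no effect and ferristatin control at 100 nM for full effect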
# IDE act = human IDE activators in live cells, primary screen, fluorescence polarization, HEK cells, FAbeta-B substrate. hit rate 0.073% among 340,000. AID 493087, 2011. activation, % at 5.96 µM. FAbeta-B cleavage; 0% vehicle, 100% cell-free pure enzyme wells;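 active = activation above the mean of all tested compounds plus 3 SD, set per screening campaign, cut at about 17% in these data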
# IDE inh = human IDE inhibitors in live cells, primary screen, fluorescence polarization, HEK cells, FAbetaB substrate. Insulin-degrading enzyme (Homo sapiens), P14735. FAbetaB cleavage. inhibition, % at 5.59 µM. hit rate 0.41% among 320,000. AID 434962, 2010;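 active = percent inhibition above the average of all tested compounds plus 3 SD, set per screening campaign, cut at about 16% in these data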;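 also: IDE supplied by intact live HEK cells; FP after avidin binding of uncleaved biotin substrate so inhibition keeps polarization high; 0% = DMSO wells and 100% = 60 µM reference IDE inhibitor Ii1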
# CSN inh = inhibitors of CSN-mediated cullin deneddylation, primary screen, biochemical, fluorescence polarization, uHTS; AID 651999, 2013; Purified CSN, SCF-Nedd8-OG deneddylation; COP9 signalosome complex subunit 5 (Homo sapiens), Q92905; hit rate 0.38% among 360,000; inhibition, % at 12.5 µM;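 active = pattern-corrected inhibition above about 35%, with an unprinted fluorescence ratio check between 0.5 and 1.5, limit read from the data, passing the limit was not always enough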;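 also: 0% = enzyme with substrate and 100% = substrate without enzyme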
#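 Material: purified human Csn5 enzyme expressed in HEK293T cells / Medium: Tris buffer pH 7.5, NaCl, DTT, Tween-20, trehalose, ovalbumin / Compound dosing: 12.5 µM single point / Schedule: 90 min incubation of compound, enzyme and substrate at room temperature / Signal: fluorescence polarization of the substrate / Control set: no-enzyme wells high, enzyme-with-substrate wells low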
# HNF4A DNA FP = change in binding of human HNF4A to DNA, primary screen, biochemical, fluorescence polarization, FITC-DNA. activity change, % at 10 µM. hit rate 0.3% among 360,000. Hepatocyte nuclear factor 4-alpha (Homo sapiens), P41235. 1 h; in the data active = activity change above about 30%, passing the limit was not always enough
# Target sequence (P41235 whole entry, looked up): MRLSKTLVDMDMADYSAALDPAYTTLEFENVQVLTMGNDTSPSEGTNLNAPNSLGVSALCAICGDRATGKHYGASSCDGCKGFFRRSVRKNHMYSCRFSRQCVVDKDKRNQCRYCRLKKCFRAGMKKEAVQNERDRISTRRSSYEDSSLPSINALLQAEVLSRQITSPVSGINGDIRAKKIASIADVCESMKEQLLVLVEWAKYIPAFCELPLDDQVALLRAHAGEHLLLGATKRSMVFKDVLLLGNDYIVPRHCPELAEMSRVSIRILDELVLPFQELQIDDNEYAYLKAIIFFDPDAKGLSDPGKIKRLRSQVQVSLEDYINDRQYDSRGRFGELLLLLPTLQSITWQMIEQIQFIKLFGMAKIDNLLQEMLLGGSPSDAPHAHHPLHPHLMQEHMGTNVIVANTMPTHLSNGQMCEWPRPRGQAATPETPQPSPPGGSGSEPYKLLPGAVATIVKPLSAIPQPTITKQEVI
# Tb MetRS inh = T. brucei MetRS inhibitors, primary screen, biochemical, luminescence; methionyl-tRNA synthetase (Trypanosoma brucei brucei); inhibition, % at 11.9 µM; purified T. brucei MetRS, ATP depletion, Kinase-Glo luminescence; hit rate 0.4% among 360,000;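 active = inhibition above a per-plate cutoff of the control wells' mean inhibition plus 3 SD, cut at about 5.5% in these data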;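 also: 0% = DMSO wells median and 100% = median of wells with control inhibitor compound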
#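 assay system = parasite MetRS enzyme | timing = 15 min preincubation, 2 h reaction, all 25 °C | evaluation = percent inhibition relative to median high and low control wells | medium = HEPES buffer containing pyrophosphatase, BSA, spermine, DTT | compound = single dose, 11.9 µM final nominal, 0.9% final DMSO | detection = Kinase-Glo luminescence, ATP depletion format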
# TbMetRS confirm = T. brucei MetRS inhibitors, confirmation, biochemical, luminescence; shares compounds with Tb MetRS inh; T. brucei MetRS enzyme, luminescence (ATP depletion); inhibition, % at 11.9 µM; hit rate 93% among 1,400; in the data active = inhibition above about 7%
# Jurkat tox = Jurkat T cell cytotoxicity, cytotoxicity control for T. brucei MetRS inhibitor project, luminescence, high throughput; shares compounds with Tb MetRS inh; Jurkat cells viability, ATP luminescence; inhibition, % at 8.3 µM; hit rate 12% among 1,400; in the data active = inhibition above about 15%;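 also: 0% = vehicle and 100% = reference inhibitor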
# TbMetRS FP orth = T. brucei MetRS inhibitors, orthogonal assay for T. brucei MetRS inhibitor project, biochemical, fluorescence polarization | hit rate 44% among 1,400 | purified T. brucei MetRS | shares compounds with Tb MetRS inh | inhibition, % at 11.9 µM; in the data active = inhibition above about 17%;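 also: 0% = vehicle wells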
# Numbers without * were called inactive; nt = not tested or not shown. The list is not random: actives were taken first. Their share in the collection is about 1.7%.
SMILES,TPT1 inh,IDE act,IDE inh,CSN inh,HNF4A DNA FP,Tb MetRS inh,TbMetRS confirm,Jurkat tox,TbMetRS FP orth
COC1=CC(C)C2CC3OC(O)CC4C(C)=C(OC)C(=O)C(C2(C)C1=O)C34C (stereo not given),nt,nt,nt,-3,-2,0,nt,nt,nt
COc1cc(/C=C/C(=O)c2ccc(NS(=O)(=O)c3ccc(C)cc3)cc2)ccc1OC(F)F,0,3,-9,-6,-5,1,nt,nt,nt
CC1(C)C(=O)Nc2ccccc2N1C(=O)COC(=O)CNS(=O)(=O)c1ccc(Br)cc1Cl,nt,6,nt,0,-2,0,nt,nt,nt
O=C(CCC(=O)N1CCOc2ccccc21)NCc1cccnc1,3,7,2,-2,7,-1,nt,nt,nt
Cc1cc(C)c(C)c(S(=O)(=O)Nc2cccc(-n3cnnn3)c2)c1C,-3,3,6,2,4,7.3*,17*,9,6
O=C(Nc1ccc(Oc2ccsc2C(=O)O)cc1)c1ccccc1F,0,-1,-2,0,1,-1,nt,nt,nt
CC(C)(C)C1c2[nH]c3ccccc3c2CCN1Cc1cccc(OCCO)c1 (stereo not given),1,2,4,-1,3,9.1*,7.1*,3,6
Nc1c(C(=O)NCc2ccco2)c2nc3ccccc3nc2n1CCc1ccc(F)cc1,20,0,3,43*,13,8.4*,11*,14,10
COC(=O)c1cc(-c2ccc(Br)cc2)n[nH]1,4,4,5,1,-3,10*,28*,-5,12
Cc1ccc(C(=O)O)cc1-c1ccc(/C=C2\SC(=O)N(CC(=O)Nc3ccccc3)C2=O)o1,12,-2,0,19,6,0,nt,nt,nt
CCCS(=O)(=O)NC(=O)C1(C)CCCN(C(=O)c2ccc(C#N)cc2)C1 (stereo not given),nt,nt,nt,3,1,0,nt,nt,nt
c1ccc(CNc2nc(NCCc3ccncc3)c3sccc3n2)cc1,nt,nt,nt,0,2,12*,33*,9,19*
CN(C(=O)CC1C(=O)NCCN1Cc1ccccc1C(F)(F)F)C1CCOCC1 (stereo not given),1,7,5,2,-1,0,nt,nt,nt
CCn1c(COc2ccc(C)cc2)nnc1SCc1nc2ccccc2[nH]1,2,4,1,0,3,15*,20*,11,7
Cc1ccc(-n2c(C)cc(/C=C3\SC(=O)NC3=O)c2C)cc1,2,-1,0,-3,5,0,nt,nt,nt
Clc1ccc(OCCCN2CCCCC2)c(Br)c1,1,7,9,1,-2,17*,28*,3,11
COc1ccc(NC(=O)CC2C(=O)N(C)C(=S)N2CCc2ccccc2)cc1 (stereo not given),2,3,3,1,2,50*,49*,5,25*
O=C(Cn1nnc(-c2ccc([N+](=O)[O-])cc2)n1)NNC(=O)c1ccccc1,4,-1,-2,7,-3,0,nt,nt,nt
O=C(C(=O)N1CCN(c2ccccc2Cl)CC1)c1c[nH]c2ccccc12,0,3,2,4,-10,13*,24*,18*,8
CN(C)c1cc(Cl)c2nonc2c1N,-1,1,3,17,-1,5.7*,4,0,2
O=c1[nH]c2cc3ccccc3cc2nc1-c1nnnn1C1CCCC1,nt,nt,nt,1,-8,52*,61*,69*,40*
COc1ccc(C(c2nnnn2Cc2ccccc2)N2CCN(C/C=C/c3ccccc3)CC2)cc1 (stereo not given),nt,nt,nt,0,1,0,nt,nt,nt
N#Cc1nc(COc2ccc(Br)cc2)oc1NCCCn1ccnc1,2,-3,0,3,2,30*,53*,7,31*
CC1CN(C(=O)CCNS(=O)(=O)c2ccc(Br)cc2)CC(C)O1 (stereo not given),-2,-2,0,4,2,0,nt,nt,nt
CC(C)(C)[C@H]1C=C(C(=O)NCc2nc3ccccc3[nH]2)O[C@@H](OCc2ccc(CO)cc2)C1,2,-4,-1,-1,-2,62*,87*,7,61*
SMILES,TPT1 inh,IDE act,IDE inh,CSN inh,HNF4A DNA FP,Tb MetRS inh,TbMetRS confirm,Jurkat tox,TbMetRS FP orth
COc1cccc(CNC(=O)CSc2nc3ccc(C)cc3[nH]2)c1,-4,1,3,0,2,5.8*,20*,-3,8
CN(C)S(=O)(=O)c1ccc(C(=O)OCC(=O)N2CC3(C)CC2CC(C)(C)C3)cc1 (stereo not given),nt,1,5,2,0,0,nt,nt,nt
O=C(C[C@H]1C(=O)N(c2ccccc2)C[C@@H]1Cc1ccccc1)Nc1ccc(Br)cc1,nt,nt,nt,1,-4,7.6*,18*,3,11
CC(=O)Oc1ccc(C23c4ccccc4C2(OC(C)=O)c2cc(OC(C)=O)ccc23)cc1 (stereo not given),nt,-3,nt,-4,-2,0,nt,nt,nt
CCCCN1C[C@H](c2ccc(OC)cc2)[C@@H](CC(=O)Nc2ccc(Br)cc2)C1=O,nt,nt,nt,1,3,45*,68*,9,34*
O=C(CCc1nc2ccccc2[nH]1)Nc1ccc2c(c1)OCO2,-2,3,3,1,1,1,nt,nt,nt
Nc1cc(Oc2ccc(Cl)cc2Cl)nc(N)n1,-1,2,2,-3,-4,22*,31*,-1,24*
O=C(CC1C(=O)N(c2ccc(Cl)cc2)C(=S)N1CCc1ccncc1)Nc1ccc(F)cc1 (stereo not given),-2,-3,1,7,-1,21*,23*,2,23*
NS(=O)(=O)c1ccc(CCNC(=O)C(=O)c2c[nH]c3ccccc23)cc1,-2,6,5,-2,1,12*,26*,-5,10
COc1ccc(-n2c(C)cc(/C=C3\SC(=O)NC3=O)c2C)cc1,-2,-4,4,1,-2,-1,nt,nt,nt
COc1nccnc1NS(=O)(=O)c1ccc(NC(=O)c2cccc(C)c2)cc1,-3,7,-5,2,-1,-1,nt,nt,nt
COC(=O)[C@H](Cc1c[nH]c2ccccc12)NC(=O)NCc1ccc(OC)cc1,1,1,-3,-7,3,6.6*,15*,-4,4
